Laboratory results from PubChem BioAssay.
Active and inactive are the calls of the source.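 How the source made its calls, unless noted: active means inhibition at or above 50% relative to wild type and mutant plate controls; inactive means inhibition below 50%.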

Columns and labels:
[1] = inhibitors of TNFa-induced NFkB p65 translocation, primary screen, imaging, HUVEC, MLSMR starter and 10KST1 sets (AID 438;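 active means inhibition above 20% together with a positive visual image hit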;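 further: compound added about 3h40 before a 20 min TNFalpha stimulation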;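 on inhibition: signal is the nuclear over cytoplasmic p65 intensity ratio per well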); conditions: HUVEC TNFa-induced p65 nuclear translocation; cell count: measured here: nuclei count (cytotoxicity indicator), at 2.08 µM; inhibition: at 2 µM, stronger effect = higher value, 0% TNFa-plus-vehicle, 100% no-TNFa wells
[2] = endothelial E-selectin expression blockers – imaging, HUVEC, immunofluorescence, MLSMR starter and 10KST1 sets, primary screen (AID 487;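 active means visually confirmed hit in the image check and inhibition above 20%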;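 on inhibition: signal is fraction of cell area covered by stained E-selectin grains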;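 on nuclei count: 100% = median nuclei count of all wells on the same plate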); conditions: HUVEC TNFalpha-induced E-selectin immunofluorescence imaging, at 2 µM; inhibition: stronger effect = higher value; nuclei count: measured here: cell number, toxicity
[3] = Primary imaging screen for DUSP6 inhibitors that restore phospho-Erk in transfected HeLa cells, chemical complementation (AID 609;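 active means compounds giving at least 50% inhibition in the cell-based MKP-3 phosphatase rescue imaging test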;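 on inhibition: phospho-Erk level distribution per well compared with pooled transfected vehicle control wells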); conditions: HeLa MKP-3 transfected, phospho-Erk imaging KS statistic, at 10 µM, cells stimulated with TPA for 15 min
[4] = molecular target: Dual specificity protein phosphatase 6 (Homo sapiens) (UniProt Q16828); test: as above; conditions: HeLa MKP-3 transfected, phospho-Erk imaging KS statistic; at 10 µM; stronger effect = higher value; cells stimulated with TPA for 15 min
[5] = molecular target: Voltage-gated potassium channel subunit beta-2 (Rattus norvegicus) (UniProt P62483); test: inhibitors of rat Kvbeta2 reductase activity – biochemical, NADPH fluorescence, primary screen (AID 622;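 active means fluorescence slope higher than the sample average by over 3 SD, cut at about -0.22 in these data, passing the limit was not always enough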;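 further: slope of raw intensity against log time taken from 70 to 1610 s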); conditions: recombinant KvBeta, 4-cyanobenzaldehyde reduction, at 10 µM, stronger effect = higher value
[6] = molecular target: Voltage-gated potassium channel subunit beta-2 (Rattus norvegicus) (UniProt P62483); test: enhancers of rat Kvbeta2 NADPH turnover – biochemical, NADPH fluorescence, primary screen (AID 623;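 active means NADPH fluorescence slope more negative than the mean of all samples by about 3 SD, 99.7% confidence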;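 further: fluorescence intensity change per second fitted from 20 to 320 s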); conditions: Recombinant KvBeta, NADPH fluorescence decrease slope, 10 min; at 10 µM; stronger effect = lower value
[7] = molecular target: Muscarinic acetylcholine receptor M4 (Homo sapiens) (UniProt P08173); test: M4-linked GIRK flux change, two-sided – cell-based, HEK293 M4/GIRK, thallium flux, BTC-AM, M4 allosteric agonist project, primary screen (AID 625;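 active means fluorescence slope after compound addition differing from the mean of all tested samples at 99.7% confidence, mostly higher but some lower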;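 further: thallium influx through GIRK channels coupled to M4 in HEK293 cells with BTC-AM dye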); conditions: at 10 µM, actives lie on both sides
Method in brief: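 Material: M4/GIRK1/GIRK2 stable HEK293 cell line. Medium: pH 7.3 thallium assay buffer. Dosing: single compound concentration, 10 µM final. Schedule: 1 h dye loading, 2 min kinetic read. Measured by: kinetic fluorescence with BTC-AM dye. Read-out: post-addition slope, 15–24 s, of baseline-normalized fluorescence. Benchmarks: carbachol and DMSO controls.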

[8] = inhibitors of larval lipid processing in zebrafish, primary screen, whole organism, PED6 fluorescence, gall bladder and intestine (AID 686;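 active means a full or partial loss of lipid-probe fluorescence in the fish gall bladder, intestine or both, judged by eye; inactive means no fluorescence loss, or compound toxic to the fish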;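 further: larvae 5 to 7 days old with five fish per well; signal comes from phospholipase A2 cleavage of quenched PED6 carried via bile; overnight exposure to compound and PED6 before scoring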); conditions: Zebrafish larvae PED6 lipid processing, fluorescence scoring; screened at 20 µM (by protocol)
Method in brief: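 System: live zebrafish larvae aged 5-7 days, whole organism; measure: graded gall bladder and intestinal fluorescence inhibition per well; incubation: overnight exposure; reagent: ingested quenched lipid PED6 at 100 nM; signal: By-eye fluorescence microscopy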

[9] = loss of swimming-algae plug formation – whole organism, Chlamydomonas reinhardtii, WT vs cilia-less mutant, absorbance, 96-well, primary screen (AID 463189); conditions: Chlamydomonas reinhardtii gravitaxis, OD600 absorbance, 2 days; at 10 µM; stronger effect = higher value;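 further: 0% = wild type cc124 cells in DMSO and 100% = ciliumless bld1 mutant cells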
[10] = measured here: cell density z-score
[11] = measured here: nuclear c-Myc green intensity z-score
[12] = measured here: nuclear pErk red intensity z-score, stronger effect = higher value

Voltage-gated potassium channel subunit beta-2 (Rattus norvegicus), sequence (P62483 whole entry, looked up): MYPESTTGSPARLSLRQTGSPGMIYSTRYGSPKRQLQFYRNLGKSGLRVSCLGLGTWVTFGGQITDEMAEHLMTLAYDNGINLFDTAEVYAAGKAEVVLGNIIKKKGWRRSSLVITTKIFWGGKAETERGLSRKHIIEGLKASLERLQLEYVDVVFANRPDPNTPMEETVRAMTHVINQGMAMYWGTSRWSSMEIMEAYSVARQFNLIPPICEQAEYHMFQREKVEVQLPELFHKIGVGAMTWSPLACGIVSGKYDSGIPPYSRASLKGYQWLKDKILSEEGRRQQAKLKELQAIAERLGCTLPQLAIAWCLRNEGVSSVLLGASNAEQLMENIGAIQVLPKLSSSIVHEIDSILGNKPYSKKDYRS
Dual specificity protein phosphatase 6 (Homo sapiens), sequence (Q16828 whole entry, looked up): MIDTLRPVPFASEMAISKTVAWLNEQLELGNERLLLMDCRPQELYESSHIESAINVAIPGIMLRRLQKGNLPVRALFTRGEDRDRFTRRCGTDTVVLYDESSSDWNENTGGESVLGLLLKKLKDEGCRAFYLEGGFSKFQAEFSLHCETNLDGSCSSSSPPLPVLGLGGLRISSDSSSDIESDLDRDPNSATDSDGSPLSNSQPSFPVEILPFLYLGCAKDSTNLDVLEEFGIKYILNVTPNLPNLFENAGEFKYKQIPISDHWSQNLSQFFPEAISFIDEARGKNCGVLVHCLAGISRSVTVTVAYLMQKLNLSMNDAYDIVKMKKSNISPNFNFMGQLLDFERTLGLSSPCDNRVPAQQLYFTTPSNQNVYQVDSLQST
Muscarinic acetylcholine receptor M4 (Homo sapiens), sequence (P08173 whole entry, looked up): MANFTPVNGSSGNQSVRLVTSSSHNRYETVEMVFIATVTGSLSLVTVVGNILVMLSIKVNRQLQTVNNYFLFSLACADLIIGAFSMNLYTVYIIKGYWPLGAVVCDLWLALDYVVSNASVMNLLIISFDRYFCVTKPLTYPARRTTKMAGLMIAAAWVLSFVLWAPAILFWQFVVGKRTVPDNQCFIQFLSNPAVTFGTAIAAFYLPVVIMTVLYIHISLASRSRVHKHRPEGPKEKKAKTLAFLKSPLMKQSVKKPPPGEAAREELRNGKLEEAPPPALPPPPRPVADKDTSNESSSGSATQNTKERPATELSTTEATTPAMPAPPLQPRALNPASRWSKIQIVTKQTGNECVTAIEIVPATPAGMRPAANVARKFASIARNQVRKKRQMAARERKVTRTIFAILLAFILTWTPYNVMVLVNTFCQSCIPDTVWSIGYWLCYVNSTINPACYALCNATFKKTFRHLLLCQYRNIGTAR

Structure (SMILES)	cell count [1]	inhibition [1]	inhibition [2]	nuclei count [2]	z-score [3, 10]	z-score [3, 11]	z-score [3, 12]	inhibition [4]	fluorescence slope [5]	NADPH fluorescence slope [6]	fluorescence slope [7]	outcome [8]	inhibition [9]
CN(CCNC(=O)c1ccc(/C=N/O)nc1)Cc1ccccc1	620	-9.1% (inactive)	-41% (inactive)	182%	-0.419	-0.398	-0.0227	1.63% (inactive)	-0.479 (inactive)	-5.2e-05 (inactive)	0.00471 (inactive)	inactive	1.08% (inactive)
Cc1cc(C)n(CC2CC(=O)N(c3ccc(F)c(Cl)c3)C2=O)n1 (configuration not stated)	460	-0.7% (inactive)	-64.8% (inactive)	111%	-0.992	0.731	-1.56	-3.97% (inactive)	-0.314 (inactive)	1.8e-05 (inactive)	0.00494 (inactive)	inactive	-11.1% (inactive)
CCCCC(CCC(=O)Nc1ccc(C(=O)OCC)cc1)C(=O)O (configuration not stated)	378	-11.3% (inactive)	-153% (inactive)	159%	-0.634	-1.85	0.598	-0.608% (inactive)	-0.468 (inactive)	-0.000129 (inactive)	0.00338 (inactive)	inactive	5.13% (inactive)
CC1CCN(c2[nH]c(=S)c(C#N)c3c2CCCC3)CC1	383	-5.9% (inactive)	-5.3% (inactive)	140%	0.378	-0.606	1.46	1.42% (inactive)	-0.469 (inactive)	-0.000131 (inactive)	0.00501 (inactive)	inactive	19.3% (inactive)
CN(C)CCCN(CCCNC(=O)/C=N/O)Cc1ccccc1	652	-10.5% (inactive)	-38% (inactive)	181%	-1.02	-0.157	0.798	-2.09% (inactive)	-0.495 (inactive)	-5.8e-05 (inactive)	0.00839 (inactive)	inactive	8.7% (inactive)
Nc1ccc2c3c(cccc13)CC2	400	-4.5% (inactive)	-74% (inactive)	108%	0.938	0.125	-0.141	9.37% (inactive)	-0.281 (inactive)	-2.2e-05 (inactive)	0.00407 (inactive)	inactive	-6.34% (inactive)
Cn1c(N)c(C#N)c2c(c1=S)CSC(C)(C)C2	571	-20% (inactive)	-64.2% (inactive)	144%	0.44	-1.23	-1.03	25.8% (inactive)	-0.446 (inactive)	-6.4e-06 (inactive)	0.00454 (inactive)	inactive	9.9% (inactive)
CCC(=O)NC1(C(F)(F)F)C(=O)Nc2c1c(=O)[nH]c(=O)n2Cc1ccco1 (configuration not stated)	652	-2.8% (inactive)	-96.3% (inactive)	167%	-1.08	0.161	0.694	1.04% (inactive)	-0.497 (inactive)	-8.6e-05 (inactive)	0.00505 (inactive)	inactive	9.21% (inactive)
Cc1cc(N2C(=O)C(=O)/C(=C(/O)c3ccc(F)cc3)C2c2cccc(Br)c2)no1 (configuration not stated)	478	2.6% (inactive)	2.7% (inactive)	145%	0.015	0.305	1.03	1.04% (inactive)	-0.439 (inactive)	-4.6e-05 (inactive)	0.00551 (inactive)	inactive	15.6% (inactive)
COc1ccc(C2CC(c3ccccc3)Nc3nc(N)nn32)cc1 (configuration not stated)	377	4.8% (inactive)	-29.3% (inactive)	110%	-1.01	-0.362	-0.446	1.48% (inactive)	-0.495 (inactive)	-1.6e-05 (inactive)	0.00558 (inactive)	inactive	-15% (inactive)
CCN(CC)CCCN1C(=O)C(=O)/C(=C(/O)c2ccc3c(c2)CC(C)O3)C1c1ccncc1 (configuration not stated)	613	-2.6% (inactive)	-3.9% (inactive)	154%	1.2	-0.776	-1.04	19.4% (inactive)	-0.478 (inactive)	-4.1e-05 (inactive)	0.00593 (inactive)	inactive	17% (inactive)
CCN(CC)CCOC(=O)c1c(C)n(C)c2ccc(OC)cc12	669	-3.7% (inactive)	-50.2% (inactive)	150%	0.791	-1.04	-1.03	4.37% (inactive)	-0.466 (inactive)	-0.000107 (inactive)	0.00645 (inactive)	inactive	32.6% (inactive)
C[n+]1cccc(CNC(=O)/C=N/O)c1	621	-2.4% (inactive)	-126% (inactive)	158%	-2.05	3.02	0.751	6.04% (inactive)	-0.47 (inactive)	-3e-05 (inactive)	0.00464 (inactive)	inactive	-6.73% (inactive)
Cc1ccc(Cn2ncc3c(N4CCN(Cc5ccc(Cl)cc5)CC4)ncnc32)cc1	549	22.5% (active)	-21.2% (inactive)	134%	-0.467	0.343	1.03	5.95% (inactive)	-0.368 (inactive)	-6.6e-05 (inactive)	0.00938 (inactive)	inactive	60.8% (active)
